From ChEMBL document CHEMBL5058577, “EUbOPEN Chemogenomics Library 2 (Multiplex)” (2022)

Test system: Fibroblast
Assay: Multiplex assay against human fibroblast
Format: toxicity, cell-based
Procedure, shortened: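 Live cells were stained at seeding with Hoechst33342, BioTracker Green Microtubule Cytoskeleton Dye, MitoTracker Red and Annexin V Alexa Fluor 680. Following compound addition, they were imaged on a CQ1 microscope at 37°C and 5% CO2 and gated by CellPathfinder machine learning into Hoechst high-intensity objects or normal cells, with normal cells split into healthy, pyknosed or fragmented nuclei and pyknosed cells into mitotic or apoptotic. Tubulin, mitochondrial-mass and membrane-permeability phenotypes are per cents of healthy-nucleus cells.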

[1] = 12 h, 1 µM, compound concentration 1 uM, replicate 1
[2] = 12 h, 1 µM, compound concentration 1 uM, replicate 2
[3] = 12 h, 10 µM, compound concentration 10 uM, replicate 1
[4] = 12 h, 10 µM, compound concentration 10 uM, replicate 2
[5] = 24 h, 1 µM, compound concentration 1 uM, replicate 1
[6] = 24 h, 1 µM, compound concentration 1 uM, replicate 2
[7] = 24 h, 10 µM, compound concentration 10 uM, replicate 1
[8] = 24 h, 10 µM, compound concentration 10 uM, replicate 2
[9] = 48 h, 1 µM, compound concentration 1 uM, replicate 1
[10] = 48 h, 1 µM, compound concentration 1 uM, replicate 2
[11] = 48 h, 10 µM, compound concentration 10 uM, replicate 1
[12] = 48 h, 10 µM, compound concentration 10 uM, replicate 2

CSc1nc(NC2CCCC2)c([N+](=O)[O-])c(NC2CCCC2)n1 [GS-39783]
Population Apoptotic (%) [1]: 50%
Population Fragmented Nuclei (%) [1]: 16%
Population Healthy Nuclei (%) [1]: 66%
Population Hoechst High Intensity Objects (%) [1]: 3%
Population Membrane Permeable-Phenotype (%) [1]: 2%
Population Mitochondria Different-Phenotype (%) [1]: 6%
Population Mitotic Cells (%) [1]: 50%
Population Normal (%) [1]: 96%
Population Pyknosed Nuclei (%) [1]: 16%
Population Tubulin-Different-Phenotype (%) [1]: 29%
Total Cell Count [1]: 137
Population Apoptotic (%) [2]: 39%
Population Fragmented Nuclei (%) [2]: 28%
Population Healthy Nuclei (%) [2]: 46%
Population Hoechst High Intensity Objects (%) [2]: 5%
Population Membrane Permeable-Phenotype (%) [2]: 10%
Population Mitochondria Different-Phenotype (%) [2]: 10%
Population Mitotic Cells (%) [2]: 60%
Population Normal (%) [2]: 94%
Population Pyknosed Nuclei (%) [2]: 25%
Population Tubulin-Different-Phenotype (%) [2]: 57%
Total Cell Count [2]: 135
Population Apoptotic (%) [3]: 54%
Population Fragmented Nuclei (%) [3]: 16%
Population Healthy Nuclei (%) [3]: 62%
Population Hoechst High Intensity Objects (%) [3]: 5%
Population Membrane Permeable-Phenotype (%) [3]: 0%
Population Mitochondria Different-Phenotype (%) [3]: 5%
Population Mitotic Cells (%) [3]: 45%
Population Normal (%) [3]: 94%
Population Pyknosed Nuclei (%) [3]: 21%
Population Tubulin-Different-Phenotype (%) [3]: 39%
Total Cell Count [3]: 184
Population Apoptotic (%) [4]: 36%
Population Fragmented Nuclei (%) [4]: 25%
Population Healthy Nuclei (%) [4]: 52%
Population Hoechst High Intensity Objects (%) [4]: 6%
Population Membrane Permeable-Phenotype (%) [4]: 4%
Population Mitochondria Different-Phenotype (%) [4]: 16%
Population Mitotic Cells (%) [4]: 63%
Population Normal (%) [4]: 93%
Population Tubulin-Different-Phenotype (%) [4]: 70%
Total Cell Count [4]: 165
Population Apoptotic (%) [5]: 30%
Population Fragmented Nuclei (%) [5]: 12%
Population Healthy Nuclei (%) [5]: 69%
Population Hoechst High Intensity Objects (%) [5]: 2%
Population Membrane Permeable-Phenotype (%) [5]: 3%
Population Mitochondria Different-Phenotype (%) [5]: 4%
Population Mitotic Cells (%) [5]: 69%
Population Normal (%) [5]: 97%
Population Pyknosed Nuclei (%) [5]: 17%
Population Tubulin-Different-Phenotype (%) [5]: 27%
Total Cell Count [5]: 132
Population Apoptotic (%) [6]: 32%
Population Fragmented Nuclei (%) [6]: 31%
Population Healthy Nuclei (%) [6]: 44%
Population Membrane Permeable-Phenotype (%) [6]: 10%
Population Mitochondria Different-Phenotype (%) [6]: 12%
Population Mitotic Cells (%) [6]: 67%
Population Pyknosed Nuclei (%) [6]: 23%
Population Tubulin-Different-Phenotype (%) [6]: 60%
Total Cell Count [6]: 133
Population Apoptotic (%) [7]: 58%
Population Fragmented Nuclei (%) [7]: 17%
Population Healthy Nuclei (%) [7]: 65%
Population Hoechst High Intensity Objects (%) [7]: 2%
Population Membrane Permeable-Phenotype (%) [7]: 0%
Population Mitochondria Different-Phenotype (%) [7]: 4%
Population Mitotic Cells (%) [7]: 41%
Population Normal (%) [7]: 97%
Population Pyknosed Nuclei (%) [7]: 17%
Population Tubulin-Different-Phenotype (%) [7]: 33%
Total Cell Count [7]: 172
Population Apoptotic (%) [8]: 36%
Population Fragmented Nuclei (%) [8]: 25%
Population Healthy Nuclei (%) [8]: 52%
Population Hoechst High Intensity Objects (%) [8]: 7%
Population Membrane Permeable-Phenotype (%) [8]: 6%
Population Mitochondria Different-Phenotype (%) [8]: 10%
Population Mitotic Cells (%) [8]: 63%
Population Normal (%) [8]: 92%
Population Pyknosed Nuclei (%) [8]: 21%
Population Tubulin-Different-Phenotype (%) [8]: 57%
Total Cell Count [8]: 164
Population Apoptotic (%) [9]: 70%
Population Fragmented Nuclei (%) [9]: 22%
Population Healthy Nuclei (%) [9]: 69%
Population Hoechst High Intensity Objects (%) [9]: 4%
Population Membrane Permeable-Phenotype (%) [9]: 1%
Population Mitochondria Different-Phenotype (%) [9]: 5%
Population Mitotic Cells (%) [9]: 30%
Population Normal (%) [9]: 95%
Population Pyknosed Nuclei (%) [9]: 7%
Population Tubulin-Different-Phenotype (%) [9]: 29%
Total Cell Count [9]: 134
Population Apoptotic (%) [10]: 33%
Population Fragmented Nuclei (%) [10]: 41%
Population Healthy Nuclei (%) [10]: 44%
Population Hoechst High Intensity Objects (%) [10]: 3%
Population Membrane Permeable-Phenotype (%) [10]: 23%
Population Mitochondria Different-Phenotype (%) [10]: 14%
Population Mitotic Cells (%) [10]: 66%
Population Normal (%) [10]: 96%
Population Pyknosed Nuclei (%) [10]: 14%
Population Tubulin-Different-Phenotype (%) [10]: 60%
Total Cell Count [10]: 129
Population Apoptotic (%) [11]: 66%
Population Fragmented Nuclei (%) [11]: 19%
Population Healthy Nuclei (%) [11]: 65%
Population Hoechst High Intensity Objects (%) [11]: 2%
Population Membrane Permeable-Phenotype (%) [11]: 1%
Population Mitochondria Different-Phenotype (%) [11]: 5%
Population Mitotic Cells (%) [11]: 33%
Population Normal (%) [11]: 97%
Population Pyknosed Nuclei (%) [11]: 14%
Population Tubulin-Different-Phenotype (%) [11]: 41%
Total Cell Count [11]: 168
Population Apoptotic (%) [12]: 60%
Population Fragmented Nuclei (%) [12]: 40%
Population Healthy Nuclei (%) [12]: 46%
Population Hoechst High Intensity Objects (%) [12]: 6%
Population Membrane Permeable-Phenotype (%) [12]: 6%
Population Mitochondria Different-Phenotype (%) [12]: 7%
Population Mitotic Cells (%) [12]: 40%
Population Normal (%) [12]: 93%
Population Pyknosed Nuclei (%) [12]: 13%
Population Tubulin-Different-Phenotype (%) [12]: 60%
Total Cell Count [12]: 193
